pIC50: −log10 of the molar value.
Assays:
SH-SY5Y cells = experiment: MTT colorimetric cytotoxicity assay; type: cell-based; conditions: Homo sapiens, 24 h
Outline: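 SH-SY5Y cells were grown in DMEM with 10% FBS at 0.1 × 10^5 cells/well for 24 h at 37 °C ([…]/5% CO2) to half-confluence. After a PBS wash and 1 h in serum-free medium, cells received free or nanoparticle test compound (0.05–100 µM) or serum-free medium for 24 h. MTT (1 mg/mL) was added for 4 h; formazan was dissolved in DMSO and read at 540 nm. Viability is expressed as % of control.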

[1] = Plasma pharmacokinetics after IV administration; type: in vivo, Sprague-Dawley male rats; conditions: male, Sprague-Dawley, rat, 5 mg/kg
Outline: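 Male Sprague-Dawley rats (8–12 weeks) received 5 mg/kg IV. Blood was taken retro-orbitally under isoflurane into K2EDTA at 0.08–24 h (nine points, 3 rats each), and plasma was stored at -85 °C. LC-MS/MS quantification used a 1.03–1026.00 ng/mL calibration with 1/x2 weighting. Noncompartmental analysis on means: AUC by mixed log-linear method, CL = Dose/AUCinf, Vss = CL×MRT.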

[2] = Tissue distribution after IV administration; type: in vivo, Sprague-Dawley male rats; conditions: for AUC0 − t: 5 mg/kg IV, rats; for Cmax: male, Sprague-Dawley, rat, iv, 5 mg/kg
Outline: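 Male Sprague-Dawley rats (8–12 weeks), 27 per group (free drug or one of two nanoparticle formulations), 3 rats at each of nine time points. Single 5 mg/kg IV dose. CO2 euthanasia; tissues excised, saline-rinsed, homogenized 1:4 in PBS pH 7.4, stored at −85 °C. LC-MS/MS against matrix-matched calibration (1.03–1026.00 ng/mL). Noncompartmental AUC0–t and Cmax; Kp as tissue/plasma AUC ratio; means reported.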

## CC(=O)c1c(C)c2cnc(Nc3ccc(N4CCNCC4)cn3)nc2n(C2CCCC2)c1=O [Palbo, Palbociclib]
SH-SY5Y cells
  pIC50: 6.07
[1]
  AUC(0-inf): 1920 ng·h/mL
[1]; CL, 5 mg/kg IV, rats
  clearance: 21.8 mL/min/kg
[2]; brain posterior region
  AUC0 − t: 757.5 ng·h/g
[2]; cerebellum
  AUC0 − t: 402.5 ng·h/g
  Cmax: 120 ng/g
[2]; frontal cortex
  AUC0 − t: 383.8 ng·h/g
  Cmax: 129 ng/g
[2]; kidney
  Cmax: 485 ng/g
[2]; liver
  Cmax: 2440 ng/g
[2]; lungs
  Cmax: 12700 ng/g
[2]; posterior brain region
  Cmax: 162 ng/g
